Calls of active or inactive are those of the source.
Legend:
[1] = molecular target: T1, Adenosine receptor A1 (Homo sapiens) (UniProt P30542); experiment: Displacement of [3H]N6-R-phenylisopropyladenosine from human A1AR expressed in CHO cells at 10 uM after 60 mins by scintillation counting analysis; assay type: cell-based
T1 sequence (whole entry): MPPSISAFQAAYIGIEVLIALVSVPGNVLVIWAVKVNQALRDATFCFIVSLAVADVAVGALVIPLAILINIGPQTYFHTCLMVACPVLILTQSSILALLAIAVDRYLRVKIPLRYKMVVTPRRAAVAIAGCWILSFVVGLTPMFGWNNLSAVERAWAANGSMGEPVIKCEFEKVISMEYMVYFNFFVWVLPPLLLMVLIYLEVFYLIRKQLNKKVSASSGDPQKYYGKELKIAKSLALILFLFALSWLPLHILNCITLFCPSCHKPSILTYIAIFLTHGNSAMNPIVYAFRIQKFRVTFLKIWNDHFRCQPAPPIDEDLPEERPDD
How it was run: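 Membranes from CHO cells stably expressing hA1AR, labelled with agonist [3H]N6-R-phenylisopropyladenosine. […] Compound stocks kept in DMSO at −80 °C; n = 3-4.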

Adenosine receptor A2a [2] = molecular target: T2, Adenosine receptor A2a (Homo sapiens, UniProt P29274); experiment: Displacement of [3H]2-[p-(2-carboxyethyl)phenyl-ethylamino]-5'-N-ethylcarboxamido-adenosine from human A2aAR expressed in HEK293 cells at 10 uM after 60 mins by scintillation counting analysis; assay type: cell-based
T2 sequence (P29274 whole entry): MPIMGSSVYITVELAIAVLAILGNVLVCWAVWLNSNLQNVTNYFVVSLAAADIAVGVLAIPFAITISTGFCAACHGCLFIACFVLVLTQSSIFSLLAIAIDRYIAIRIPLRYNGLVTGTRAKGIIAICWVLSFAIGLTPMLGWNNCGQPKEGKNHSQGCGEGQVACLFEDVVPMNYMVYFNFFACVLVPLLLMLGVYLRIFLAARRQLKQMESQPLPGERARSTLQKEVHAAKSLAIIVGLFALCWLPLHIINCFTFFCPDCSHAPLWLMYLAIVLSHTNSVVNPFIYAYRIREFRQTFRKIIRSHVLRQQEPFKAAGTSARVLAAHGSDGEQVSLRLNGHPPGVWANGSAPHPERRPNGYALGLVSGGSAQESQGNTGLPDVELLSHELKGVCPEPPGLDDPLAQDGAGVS

Adenosine receptor A3 [3] = molecular target: T3, Adenosine receptor A3 (Homo sapiens, UniProt P0DMS8); experiment: Binding affinity to human A3AR
T3 sequence (P0DMS8 whole entry): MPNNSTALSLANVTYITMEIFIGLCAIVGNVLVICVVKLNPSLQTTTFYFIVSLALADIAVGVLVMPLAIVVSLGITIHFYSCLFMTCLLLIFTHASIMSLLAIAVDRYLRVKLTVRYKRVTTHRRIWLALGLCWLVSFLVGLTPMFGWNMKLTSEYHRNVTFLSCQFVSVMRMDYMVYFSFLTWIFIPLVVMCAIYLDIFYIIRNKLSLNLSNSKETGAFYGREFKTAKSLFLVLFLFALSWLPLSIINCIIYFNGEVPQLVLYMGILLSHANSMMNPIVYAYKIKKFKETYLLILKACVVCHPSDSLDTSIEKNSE

Adenosine receptor A3 [4] = molecular target: T3, Adenosine receptor A3; experiment: Displacement of [125I]N6-(4-amino-3-iodobenzyl)adenosine-5'-N-methyluronamide from human A3AR expressed in CHO cells after 60 mins by scintillation counting analysis; assay type: cell-based
Mus musculus = experiment: Reversal of pain in po dosed mouse chronic constriction injury model assessed as paw withdrawal threshold administered 7 days post injury measured after 1 hr; assay type: functional, organism-based
How it was run: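 Mouse chronic constriction injury model of neuropathic pain; compound given orally (po); mechanoallodynia read out as paw withdrawal threshold followed over time after dosing.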

Adenosine receptor A1 = molecular target: T4, Adenosine receptor A1 (Homo sapiens, UniProt P30542); experiment: Displacement of [3H]N6-R-phenylisopropyladenosine from human A1AR expressed in CHO cells after 60 mins by scintillation counting analysis; assay type: cell-based
T4 sequence (P30542 whole entry): T1 sequence (whole entry)

Adenosine receptor A2a [5] = molecular target: T2, Adenosine receptor A2a; experiment: Displacement of [3H]2-[p-(2-carboxyethyl)phenyl-ethylamino]-5'-N-ethylcarboxamido-adenosine from human A2aAR expressed in HEK293 cells after 60 mins by scintillation counting analysis; assay type: cell-based

| Structure (SMILES) | inhibition [1] | inhibition (Adenosine receptor A2a [2]) | further results |
| --- | --- | --- | --- |
| CNC(=O)[C@@]12C[C@@H]1[C@@H](n1cnc3c(NC4CC4c4ccc(F)c(F)c4)nc(C#Cc4ccccc4)nc31)[C@H](O)[C@@H]2O (mixture of isomers) | 11% | 6% |  |
| O=[N+]([O-])c1cccc(C2CC2Nc2nc(C#Cc3ccccc3)nc3c2ncn3[C@@H]2O[C@H](CO)[C@@H](O)[C@H]2O)c1 (mixture of isomers) |  |  | Ki (Adenosine receptor A3 [3]): 11.2 nM |
| CNC(=O)[C@@]12C[C@@H]1[C@@H](n1cnc3c(NC4CC4c4ccccc4)nc(C#Cc4ccccc4)nc31)[C@H](O)[C@@H]2O (mixture of isomers) | 2% | 43% |  |
| CNC(=O)[C@@]12C[C@@H]1[C@@H](n1cnc3c(NC4CC4c4cccc(Br)c4)nc(C#Cc4ccccc4)nc31)[C@H](O)[C@@H]2O (mixture of isomers) | 17% | 32% |  |
| CNC(=O)[C@@]12C[C@@H]1[C@@H](n1cnc3c(N[C@@H]4C[C@H]4c4ccc(F)c(F)c4)nc(C#Cc4ccccc4)nc31)[C@H](O)[C@@H]2O | 11% | 0% | Ki (Adenosine receptor A3 [4]): 16.9 nM |
| CNC(=O)[C@@]12C[C@@H]1[C@@H](n1cnc3c(N[C@H]4C[C@@H]4c4ccc(F)c(F)c4)nc(C#Cc4ccccn4)nc31)[C@H](O)[C@@H]2O | 26% | 41% |  |
| CNC(=O)[C@@]12C[C@@H]1[C@@H](n1cnc3c(NC4CC4c4cccc(F)c4)nc(C#Cc4ccccc4)nc31)[C@H](O)[C@@H]2O (mixture of isomers) | 18% | 0% |  |
| CNC(=O)[C@@]12C[C@@H]1[C@@H](n1cnc3c(NC4CC4c4cccc(Cl)c4)nc(C#Cc4ccccc4)nc31)[C@H](O)[C@@H]2O (mixture of isomers) | 6% | 39% |  |
| CNC(=O)[C@@]12C[C@@H]1[C@@H](n1cnc3c(NC4CC4c4cccc(C)c4)nc(C#Cc4ccccc4)nc31)[C@H](O)[C@@H]2O (mixture of isomers) | 8% | 53% |  |
| CNC(=O)[C@@]12C[C@@H]1[C@@H](n1cnc3c(N[C@@H]4C[C@H]4c4ccc(F)c(F)c4)nc(C#Cc4ccccn4)nc31)[C@H](O)[C@@H]2O | 19% | 25% | Activity (Mus musculus): Active |
| OC[C@H]1O[C@@H](n2cnc3c(NC4CC4c4ccccc4)nc(C#Cc4ccccc4)nc32)[C@H](O)[C@@H]1O (mixture of isomers) |  |  | Ki (Adenosine receptor A1): 124 nM |
| CNC(=O)[C@@]12C[C@@H]1[C@@H](n1cnc3c(N[C@H]4C[C@@H]4c4ccc(F)c(F)c4)nc(C#Cc4ccccc4)nc31)[C@H](O)[C@@H]2O | 16% | 0% | Ki (Adenosine receptor A3 [4]): 4.55 nM |
| CNC(=O)[C@@]12C[C@@H]1[C@@H](n1cnc3c(N)nc(C#Cc4ccccc4)nc31)[C@H](O)[C@@H]2O | 28% |  | Ki (Adenosine receptor A2a [5]): 1200 nM; Ki (Adenosine receptor A3 [4]): 1.51 nM |

Reference: ChEMBL document CHEMBL3352566 (Bioorg Med Chem Lett, 2014)
